Here are results for 6 compounds from ChEMBL document CHEMBL3244032, “Synthesis and antiviral acticity of some phosphates of the broad-spectrum antiviral nucleoside, 1-beta-D-ribofuranosyl-1,2,4-triazole-3-carboxamide (ribavirin)” (J Med Chem, 1978).

The source made the active and inactive calls. The calls are words filed in the database; no cut-off is given here.

For data set [1], the system named is Human respirovirus 3. Description: Antiviral activity against Parainfluenza virus type 3 infected in human KB cells assessed as inhibition of virus-induced cytopathic effect at 1 to 1000 ug/ml after 72 hrs. It counts as functional, organism-based. In a few lines: (§1)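 KB cell monolayers (24 h old) infected with 320 cell culture 50% infectious doses/mL of virus; compound added 15 min after infection at 1000 to 1 μg/mL. Plates incubated 72 h at 37 °C and scored for inhibition of viral CPE. Activity was expressed as a virus rating that accounts for cytotoxicity and CPE in treated versus untreated cells. VR 0.5 or above was taken as definite activity.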
(In general: Cytopathic effects are the visible damage that an infection or toxin causes in cultured cells.)

Data set [2] concerns KB. In words: Antiviral activity against Adenovirus type 3 infected in human KB cells assessed as inhibition of virus-induced cytopathic effect at 1 to 1000 ug/ml after 72 hrs. It counts as functional, cell-based. To be noted: Human adenovirus 3. In a few lines: as §1
The test system of data set [3] is Vaccinia virus. Description: Antiviral activity against Vaccinia virus infected in human KB cells assessed as inhibition of virus-induced cytopathic effect at 1 to 1000 ug/ml after 72 hrs. Format: functional, organism-based. The following applies: Orthopoxvirus vaccinia.
Data set [4] has as its system KB. Description: Antiviral activity against Rhinovirus type 13 infected in human KB cells assessed as inhibition of virus-induced cytopathic effect at 1 to 1000 ug/ml after 72 hrs. It counts as functional, cell-based. The following applies: Human rhinovirus A13. A digest of the protocol:
as §1

The test system of data set [5] is Human alphaherpesvirus 1. Description: Antiviral activity against HSV1 infected in human KB cells assessed as inhibition of virus-induced cytopathic effect at 1 to 1000 ug/ml after 72 hrs. Format: functional, organism-based. A digest of the protocol: as §1
Data set [6] relates to Mus musculus. Description: Toxicity in Swiss mouse infected with Murine hepatitis virus Friend-Braunsteiner assessed as survival at 37.5 mg/kg/day, ip bid administered for 8 days started at 2 hrs prior to infection. It counts as organism-based. More on the design: route intraperitoneal. To be noted: in vivo.
Data set [7] deals with Mus musculus. In words: Toxicity in Swiss mouse infected with Murine hepatitis virus Friend-Braunsteiner assessed as survival at 75 mg/kg/day, ip bid administered for 8 days started at 2 hrs prior to infection. Format: organism-based. More on the design: route intraperitoneal. The following applies: in vivo.
The test system of data set [8] is Influenza B virus. In words: Antiviral activity against Influenza B virus Lee infected in Swiss mouse assessed as mean survival time at 75 mg/kg/day, ip bid administered for 9 days (reference value: 11.2 days). It counts as functional. The following applies: route intraperitoneal. In a few lines: (§2)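 Swiss mice, 14-16 g, given virus intranasally at a dose lethal to 95%. Dosed intraperitoneally twice daily for 9 days, starting 4 h before infection; controls got saline. Survivors counted on day 21 postinfection; survival compared by χ² analysis. Mean survival time is from animals dying on or before day 21 and was compared by t test.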

Data set [9] relates to Mus musculus. Description: Toxicity in Swiss mouse infected with Murine hepatitis virus Friend-Braunsteiner assessed as survival at 18.8 mg/kg/day, ip bid administered for 8 days started at 2 hrs prior to infection. Format: organism-based. The following applies: in vivo. More on the design: route intraperitoneal.
Data set [10] has as its system Influenza A virus. Description: Antiviral activity against Influenza A2 virus Japan 305 infected in Swiss mouse assessed as mean survival time at 75 mg/kg/day, po bid administered for 9 days (reference value: 9 days). It counts as functional.
Data set [11] deals with Murine hepatitis virus. In words: Antiviral activity against Murine hepatitis virus Friend-Braunsteiner infected in Swiss mouse assessed as mean survival time at 37.5 mg/kg/day, ip bid administered for 8 days (reference value: 5.2 days). Format: functional. The following applies: route intraperitoneal. In a few lines:
(§3)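 Swiss mice, 16-18 g, inoculated ip with a 95% lethal dose of virus. Dosed ip twice daily for 8 days, beginning 2 h before inoculation, at 18.8, 37.5 or 75 mg/kg/day; controls got saline. Survivors counted on day 21; survival compared by χ² analysis. Mean survival time is from deaths on or before day 21, compared by t test.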

Data set [12] relates to Murine hepatitis virus. In words: Antiviral activity against Murine hepatitis virus Friend-Braunsteiner infected in Swiss mouse assessed as survival at 18.8 to 75 mg/kg/day, ip bid administered for 8 days relative to control. Format: functional, organism-based. A digest of the protocol: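 Swiss mice of 16-18 g were inoculated ip with a 95% lethal dose of virus. Treatment was given ip twice daily for 8 days, starting 2 h before inoculation, at 75, 37.5 or 18.8 mg/kg/day; placebo controls received saline. Survivors were counted on day 21 postinfection and compared by χ² analysis. Mean survival time covered animals dying by day 21 and was compared by t test. Uninfected toxicity controls were included.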

The subject of data set [13] is Mus musculus. In words: Toxicity in Swiss mouse infected with Influenza A2 virus Japan 305 assessed as survival at 75 mg/kg/day, po bid administered for 9 days started at 4 hrs prior to infection. The following applies: in vivo. The arrangement: route oral. It counts as organism-based.
Data set [14] deals with Murine hepatitis virus. Description: Antiviral activity against Murine hepatitis virus Friend-Braunsteiner infected in ip dosed Swiss mouse assessed as most effective dose administered bid for 8 days. It counts as functional. A digest of the protocol: as §3
Data set [15] concerns Murine hepatitis virus. Description: Antiviral activity against Murine hepatitis virus Friend-Braunsteiner infected in Swiss mouse assessed as mean survival time at 18.8 mg/kg/day, ip bid administered for 8 days (reference value: 5.2 days). Format: functional. To be noted: route intraperitoneal. A digest of the protocol: as §3
In data set [16] the test system is Mus musculus. In words: Toxicity in Swiss mouse infected with Influenza B virus Lee assessed as survival at 75 mg/kg/day, ip bid administered for 9 days started at 4 hrs prior to infection. Format: organism-based. More on the design: route intraperitoneal. The following applies: in vivo.
In data set [17] the test system is Murine hepatitis virus. Description: Antiviral activity against Murine hepatitis virus Friend-Braunsteiner infected in Swiss mouse assessed as mean survival time at 75 mg/kg/day, ip bid administered for 8 days (reference value: 5.2 days). It counts as functional. The following applies: route intraperitoneal. A digest of the protocol: as §3
Data set [18] can be described thus: Toxicity in Swiss mouse. It counts as organism-based. To be noted: in vivo.
The test system of data set [19] is Influenza B virus. Description: Antiviral activity against Influenza B virus Lee infected in Swiss mouse assessed as survival at 75 mg/kg/day, ip bid administered for 9 days relative to control. Format: functional, organism-based. A digest of the protocol:
as §2

The test system of data set [20] is Influenza A virus. Description: Antiviral activity against Influenza A2 virus Japan 305 infected in Swiss mouse assessed as survival at 75 mg/kg/day, po bid administered for 9 days relative to control. It counts as functional, organism-based.

`NC(=O)c1ncn([C@@H]2O[C@H](COP(=O)(O)OP(=O)(O)O)[C@@H](O)[C@H]2O)n1`: the outcome in data set [1], in data set [3], in data set [4] and in data set [5] was Active. Moreover, in data set [2], the outcome was inactive.
Turning to `NC(=O)c1ncn([C@@H]2O[C@H](COP(=O)(O)OP(=O)(O)OP(=O)(O)O)[C@@H](O)[C@H]2O)n1`, the outcome in data set [1], in data set [3], in [4] and in data set [5] was Active. In addition, the result in [2] was inactive.
For `NC(=O)c1ncn([C@@H]2O[C@H](CO)[C@@H](O)[C@H]2O)n1`, the outcome in data set [1], in [2], in [3], in data set [4] and in [5] was Active.
Consider `NC(=O)c1ncn([C@@H]2O[C@H](CO)[C@H]3OP(=O)(O)O[C@H]32)n1`, for which the outcome in data set [1], in [3], in [4] and in data set [5] was Active. Besides, the result in [2] was inactive.
For `NC(=O)c1ncn([C@@H]2O[C@@H]3COP(=O)(O)O[C@H]3[C@H]2O)n1`, the result in data set [1], in data set [3], in [4] and in data set [5] was Active. The result in [2] was inactive.
For `NC(=O)c1ncn([C@@H]2O[C@H](COP(=O)([O-])[O-])[C@@H](O)[C@H]2O)n1.[Li+].[Li+]`, the Activity entry is reported as “Non-toxic” in data set [6]; “Non-toxic” in [7]; “Non-toxic” in [9]; “Non-toxic” in data set [13]; 37.5 mg/kg/day in data set [14]; “Non-toxic” in [16]. Besides, the MSD in data set [8] was determined as 13.3 days; in [10] it was 7.6 days; in [11], 6 days; in [15], 5.3 days; in [17], 6.1 days. Further, the outcome in data set [1], in data set [12], in [3], in data set [4], in data set [5] and in data set [19] was Active. Besides, the result in data set [20] was Active. In addition, the result in data set [2] was inactive. In addition, the MTD in [18] stood at 150 mg/kg/day.
